# Rows were chosen to be rich in hits. Some 2.1% of all compounds tested hit in one or more screens of this group.
# HKDC1 inhibitor – inhibitors of human hexokinase HKDC1; recombinant HKDC1, G6PDH/diaphorase resazurin coupled fluorescence; 340,000 compounds, 0.16% hits; inhibition, % at 20 µM; AID 493160; Q2TB90;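 active means inhibition above about 35% when tested at 20 µM, limit read from the data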;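 further: plate controls were DMSO wells with enzyme for no effect and DMSO wells lacking enzyme for full effect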
#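 Material: recombinant HKDC1 hexokinase; Amount: HKDC1 at 5 µg/mL; Medium: Tris pH 8.0 buffer with MgCl2, Tween-20, BSA, BME; Schedule: 90 min reaction incubation at room temperature, dark; Technique: coupled resazurin fluorescence, excitation 525 nm, emission 613 nm.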
# UCH37 DUB inh – blocks the human deubiquitinase UCH37; purified proteasome/UCH37, Ub-AMC cleavage fluorescence; inhibition, % (test concentration not listed); 330,000 compounds, 0.33% hits;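 active means mean inhibition over replicate wells above about 20%, limit read from the data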;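 further: 0% = compound-free wells with enzyme and 100% = wells lacking proteasome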
# Target sequence (Q9Y5K5 whole entry, looked up): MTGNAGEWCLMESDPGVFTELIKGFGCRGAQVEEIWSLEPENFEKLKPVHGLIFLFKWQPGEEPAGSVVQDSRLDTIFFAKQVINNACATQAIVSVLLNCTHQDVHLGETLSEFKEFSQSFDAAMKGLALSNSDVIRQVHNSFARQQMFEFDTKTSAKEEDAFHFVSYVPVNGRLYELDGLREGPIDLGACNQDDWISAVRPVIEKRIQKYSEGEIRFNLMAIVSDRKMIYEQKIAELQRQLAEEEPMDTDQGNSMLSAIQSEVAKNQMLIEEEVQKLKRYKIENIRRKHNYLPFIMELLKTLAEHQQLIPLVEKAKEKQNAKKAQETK
#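 Material: Human UCH37 enzyme supplied as purified proteasome complex | Schedule: 30 min compound-proteasome preincubation then 25 min substrate reaction, room temperature | Detection: AMC fluorescence from Ub-AMC cleavage, excitation 355 nm, emission 460 nm | Benchmarks: Wells without proteasome as full block, compound-free enzyme plus substrate as uninhibited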
# aDG glyco up – alpha-DG glycosylation activation; Pro5-aDG cells, alpha-DG glycosylation AlphaScreen (IIH6); 0% Pro5, 100% B10-LARGE cell signal; activation, % at 10 µM; 360,000 compounds, 0.22% hits;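 active means activation of at least 8% versus controls, or a plate z-score of at least 8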;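 further: Pro5 are CHO cells carrying HIG-tagged alpha-DG that lacks glycosylation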
# Cardio protect – myocardial damage modulation in H9c2 cells | H9c2 cardiomyocytes, H2O2 injury protection, ATPLite, 2 h | protection from H2O2 cell death, % at 20 µM | 360,000 compounds, 0.63% hits;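 active means compounds giving at least 50% protection of heart cells from peroxide-induced death in the single-dose screen, raw or plate-pattern-corrected value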;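 further: 0% = DMSO wells with peroxide and 100% = DMSO wells without peroxide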
# PfGluPho inh – PfG6PD (Plasmodium falciparum) enzyme inhibition | PfGluPho enzyme, NADPH resazurin-diaphorase fluorescence | inhibition, % at 20 µM | 350,000 compounds, 0.78% hits | AID 504690;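 active means inhibition reaching at least a set limit at 20 µM in the primary screen, cut at about 59% in these data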;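 further: 0% = DMSO wells with substrate and 100% = DMSO wells lacking glucose-6-phosphate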
# Beta2AR agonist – activates human beta-2 adrenergic receptor causing internalization; Am2.2-beta2AR cells, FAP receptor internalization, flow cytometry; response, % (test concentration not listed); 340,000 compounds, 0.43% hits; AID 504454;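 active means response above a set limit, near 3 SD of response in nonfluorescent compounds, cut at about 42% in these data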
# * marks the source's active call; other numbers are inactive results; · = no result given.
SMILES,HKDC1 inhibitor,UCH37 DUB inh,aDG glyco up,Cardio protect,PfGluPho inh,Beta2AR agonist
Cc1c(C(=O)N/N=C/c2cccnc2)sc(=S)n1C,-6,·,0,25,3,42*
CC1(C)CC(=O)c2c(oc3cc(O)c(O)cc23)C1,-1,0,0,90*,8,3
COC1=C(N)C(=O)c2nc(-c3nc(C(=O)O)c(C)c(-c4ccc(OC)c(OC)c4O)c3N)ccc2C1=O,4,82*,·,·,93*,·
Cc1occc1C(=O)Nc1nnc(C(F)(F)F)s1,5,2,0,-2,16,-1
N#Cc1ccccc1S(=O)(=O)N1CCN(c2nc(-c3cccnc3)nc3ccccc23)CC1,5,3,-1,83*,7,13
CCOC(=O)c1c2ccccc2[n+]([O-])n1[C@@H](C)C(N)=O,-3,32*,0,8,10,6
O=C(CCCN1C(=O)c2cccc3cccc(c23)C1=O)N1CCN(c2ccccc2O)CC1,6,-9,0,67*,-2,7
COc1cccc(C(=O)NCCC2=CCCCC2)c1,-4,25*,0,-25,16,9
O=C(NN=Cc1cccs1)C(=O)N1CCCC1,·,6,·,·,·,·
O=C(CSc1nc2ccccc2c(=O)[nH]1)N1CCN(c2ccccc2)CC1,-5,1,0,42,-5,0
CCOC(=O)c1c(C)[nH]c(N=Nc2ccccc2Cl)c1C,3,5,0,-16,28,-5
COc1ccc(OC)c(-c2csc(NC(=O)CSc3ccc([N+](=O)[O-])cc3)n2)c1,13,33*,0,0,6,6
CCOC(=O)c1cnc(Nc2nc3ccccc3o2)nc1CN1CCN(C)CC1,-4,4,0,60*,2,-13
CC(=O)N(c1ccccc1Cl)S(=O)(=O)c1ccc(Cl)cc1,-4,1,0,4,18,-1
CC(=C/C(=O)O)/C=C/c1ccc([N+](=O)[O-])cc1,-9,11,0,5,-7,52*
COc1cc(S(=O)(=O)N2CCOCC2)ccc1NC(=O)CSc1nnc(N)s1,-3,30*,0,11,-2,1
O=C(O)CCC(=NNc1ccc(S(=O)(=O)N2CCOCC2)cc1[N+](=O)[O-])c1cccs1,·,20*,·,·,·,·
CC(=NOCON=C(C)c1ccccc1)c1ccccc1,·,-1,·,·,·,·
O=[N+]([O-])c1cccc(-c2ccc(C=NNc3nc(N4CCCCC4)nc(N4CCCCC4)n3)o2)c1,·,8,·,·,·,·
O=C(N/N=C/c1ccccc1)c1ccc(N2CCCC2=O)cc1,-6,·,0,-2,-49,64*
COCCCn1c(C)nc2c(c1=O)c1nc3ccccc3nc1n2CCc1ccccc1,7,-52,0,58*,19,-12
COc1ccc(C=NN2C(=O)C3C4C=CC(C4)C3C2=O)cc1[N+](=O)[O-] (stereo not given),·,6,·,·,·,·
O=C(Cc1n[nH]c(=O)[nH]c1=O)NN=Cc1cccc(Cl)c1,·,4,·,·,·,·
CNC[C@H](Cc1ccccc1)NC[C@@H](Cc1cccc2ccccc12)NCCc1ccc(C)cc1,4,2,-1,-22,-2,98*
COc1ccc(OC)c(C(=O)CN2CCN(S(=O)(=O)c3ccc(Br)cc3)CC2)c1,2,0,0,-1,0,-10
SMILES,HKDC1 inhibitor,UCH37 DUB inh,aDG glyco up,Cardio protect,PfGluPho inh,Beta2AR agonist
COc1ccc(-c2nnc3ccc(SCC(=O)Nc4nc5ccccc5s4)nn23)cc1OC,-4,-12,0,50*,7,-2
CC(C)COc1cccc(-c2cc(C(=O)N/N=C/c3ccncc3)c3ccccc3n2)c1,12,·,0,2,15,51*
CS(=O)(=O)Nc1ccc(-c2ccc3nccn3c2)cc1,·,·,0,52*,·,·
O=C(CSCc1cccc(Br)c1)NN=Cc1ccc2c(c1)OCO2,·,3,·,·,·,·
O=S(=O)(NN=C1CCCc2ccccc21)c1ccc(Br)cc1,·,4,·,·,·,·
COc1ccc(C=Nn2c(=O)[nH]c3c([nH]c4ccc(C)cc43)c2=O)cc1CN1CCOCC1,·,1,·,·,·,·
O=C(CNC(=O)c1cccc(Br)c1)NN=Cc1cccnc1,·,0,·,·,·,·
Cn1cnnc1SCc1ccc(C(=O)N=Nc2c(O)n(C)c3ccccc23)cc1,5,2,0,24,16,100*
Cc1cc(/C=C(\C#N)C(=O)O)c(C)n1C1CC1,-10,21*,0,-6,2,-1
COc1ccc(O)c(C=NNC(=O)CCC(=O)Nc2ccc(F)cc2)c1,·,-50,·,·,·,·
COc1cccc(-n2c(=S)sc3c(=O)n(-c4ccccc4OC)c(=S)[nH]c32)c1,-2,-1,0,-1,39,4
O=C(N/N=C/c1c(O)ccc2ccccc12)c1ccc[n+](CCO)c1,-15,·,0,56*,-45,2
Cc1[nH]n(-c2ccccc2)c(=O)c1N=Nc1nccs1,-5,21*,1,9,2,-1
CCS(=O)(=O)C1=NN2C(=N)/C(=C\c3ccc(OC(=O)c4ccco4)c(OC)c3)C(=O)N=C2S1,13,·,-1,1,-23,15
COc1ccc2c(c1OC)c(=O)n1c3ccc(OC(C)C(=O)NCCN4CCOCC4)cc3c3ccnc2c31 (stereo not given),1,-172,0,53*,27,2
Cc1ccc2cc(C=NNc3ccc(C(=O)O)cc3)c(Cl)nc2c1,·,3,·,·,·,·
Cc1ccc(S(=O)(=O)CCSc2cccc(C(=O)Nc3ccccc3C(=O)O)c2)cc1,-1,25*,0,1,-11,13
CC(C)(C)OC(=O)CNC(=O)c1[nH]cnc1C(=O)NCC(=O)OCc1ccccc1,-2,31*,0,105*,4,15
O=C(NN=Cc1cccnc1)C(O)c1ccccc1 (stereo not given),·,1,·,·,·,·
O=C(Cc1ccc(F)cc1)N1CCC(CC2CC(c3ccc(Cl)cc3)=NO2)(C(=O)NCC2CCCCC2)CC1 (stereo not given),3,39*,0,-5,-2,18
Nc1ccccc1C#CC(=O)c1ccccc1,24,·,0,-22,9,44*

# Assay outcomes from PubChem BioAssay.
